Measured values: ChEMBL document CHEMBL4257478, “Design, synthesis and evaluation of (R)-3-(7-(methyl(7H-pyrrolo[2,3-d]pyrimidin-4-yl)amino)-5-azaspiro[2.4]heptan-5-yl)-3-oxopropanenitrile as a JAK1-selective inhibitor” (Medchemcomm, 2018)
Calls of active or inactive are those of the source. The rule behind the calls is not given here.

Columns and labels:
[1] = Half life in Sprague-Dawley rat at 5 mg/kg, iv after 0.08 to 24 hrs by LC-MS/MS method; format: ADME, organism-based; settings: in vivo
Procedure, shortened: (§1)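 Male Sprague Dawley rats, 7-8 weeks old, n=4 per group. IV dose 5 mg/kg free base in 10% ethanol/90% PEG400; oral dose 10 mg/kg as corn oil suspension after 16 h fast. Blood taken 0.08-24 h (IV) or 0.25-24 h (PO). Plasma diluted in acetonitrile with internal standard, analysed by LC-MS/MS, parameters by non-compartmental analysis.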

[2] = Half life in Sprague-Dawley rat at 10 mg/kg, po after 0.25 to 24 hrs by LC-MS/MS method; format: ADME, organism-based; settings: in vivo; procedure, shortened: as §1
Rattus norvegicus [3] = assay: AUC (0 to t) in Sprague-Dawley rat at 10 mg/kg, po after 0.25 to 24 hrs by LC-MS/MS method; format: ADME, organism-based; set-up: time lower 0.25 hr, dose 10 mg/kg, time upper 24 hr, route oral; settings: in vivo; procedure, shortened: as §1
Rattus norvegicus [4] = assay: AUC (0 to infinity) in Sprague-Dawley rat at 5 mg/kg, iv after 0.08 to 24 hrs by LC-MS/MS method; format: ADME, organism-based; set-up: dose 5 mg/kg, time infinity, route intravenous; settings: in vivo; procedure, shortened: as §1
[5] = MRT in Sprague-Dawley rat at 10 mg/kg, po after 0.25 to 24 hrs by LC-MS/MS method; format: ADME, organism-based; settings: in vivo; procedure, shortened: as §1
Rattus norvegicus [6] = assay: AUC (0 to infinity) in Sprague-Dawley rat at 10 mg/kg, po after 0.25 to 24 hrs by LC-MS/MS method; format: ADME, organism-based; set-up: dose 10 mg/kg, route oral, time infinity; settings: in vivo; procedure, shortened: as §1
[7] = Tmax in Sprague-Dawley rat at 10 mg/kg, po after 0.25 to 24 hrs by LC-MS/MS method; format: ADME, organism-based; settings: in vivo
Procedure, shortened: (§2)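 Male Sprague Dawley rats, 7–8 weeks old, n=4, fasted 16 h. Free base given at 10 mg/kg po as a corn oil suspension (5 mL/kg); a 5 mg/kg iv arm used 10% ethanol/90% PEG400. Plasma sampled 0.25–24 h, acetonitrile-precipitated with internal standard, and measured by LC-MS/MS. Parameters derived by non-compartmental analysis.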

[8] = MRT in Sprague-Dawley rat at 5 mg/kg, iv after 0.08 to 24 hrs by LC-MS/MS method; format: ADME, organism-based; settings: in vivo; procedure, shortened: as §1
[9] = Cmax in Sprague-Dawley rat at 10 mg/kg, po after 0.25 to 24 hrs by LC-MS/MS method; format: ADME, organism-based; set-up: dose 10 mg/kg, route oral; settings: in vivo; procedure, shortened: as §1
[10] = Oral bioavailability in Sprague-Dawley rat at 10 mg/kg after 0.25 to 24 hrs by LC-MS/MS method; format: ADME, organism-based; settings: in vivo; procedure, shortened: as §2
Rattus norvegicus [11] = assay: AUC (0 to t) in Sprague-Dawley rat at 5 mg/kg, iv after 0.08 to 24 hrs by LC-MS/MS method; format: ADME, organism-based; set-up: time upper 24 hr, time lower 0.08 hr, dose 5 mg/kg, route intravenous; settings: in vivo; procedure, shortened: as §1
Mus musculus [12] = assay: Antiarthritic activity in collagen-induced DBA1/J mouse arthritis model assessed as decrease in infiltration of inflammatory cells in right hind ankle joints at 100 mg/kg, po qd measured on day 19 by hematoxylin-eosin staining-based assay; format: functional, organism-based
Procedure, shortened: (§3)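 Male DBA1/J mice, 6 weeks old, immunized s.c. at the tail base with type II collagen (2 mg/mL) in complete Freund's adjuvant (1:1, 0.1 mL), then boosted at day 21 with collagen in incomplete Freund's adjuvant. Clinical scores taken twice weekly for 18 days; serum IL-6 and TNF-α measured after autopsy; right hind ankle assessed by histopathology and by micro-CT for bone surface/volume.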

Mus musculus [13] = assay: Antiarthritic activity in collagen-induced DBA1/J mouse arthritis model assessed as decrease in paw volume at 100 mg/kg, po qd measured on day 1 and 15 by plethysmometer
Mus musculus [14] = assay: Antiarthritic activity in collagen-induced DBA1/J mouse arthritis model assessed as decrease in right hind ankle joint thickness at 100 mg/kg, po qd measured on day 19 by hematoxylin-eosin staining-based assay; format: functional, organism-based; procedure, shortened: as §3
Mus musculus [15] = assay: Antiarthritic activity in collagen-induced DBA1/J mouse arthritis model assessed as decrease in clinical arthritis score at 100 mg/kg, po qd measured twice weekly for 18 days; format: functional, organism-based; procedure, shortened: as §3
Mus musculus [16] = assay: Antiarthritic activity in collagen-induced DBA1/J mouse arthritis model assessed as decrease in articular surface cartilage thickness in right hind ankle joints at 100 mg/kg, po qd measured on day 19 by hematoxylin-eosin staining-based assay; format: functional, organism-based; procedure, shortened: as §3
Rattus norvegicus [17] = assay: Antiarthritic activity in adjuvant-induced SPF LEW/SsNSlc rat arthritis model assessed as paw thickness at 20 mg/kg, po qd measured on day 14; format: functional
Procedure, shortened: (§4)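 Lewis rats were 10 weeks old after 2 weeks acclimation. Immunized s.c. at the tail base with 0.1 mL complete Freund's adjuvant containing 10 mg/mL heat-killed mycobacterium. From day 12 post-immunization (day 1), n=10 per group, oral dosing once daily for 14 days, vehicle corn oil. Clinical score and hind paw measured twice weekly.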

Mus musculus [18] = assay: Antiarthritic activity in collagen-induced DBA1/J mouse arthritis model assessed as decrease in ratio of bone surface to bone volume of right hind ankle joint at 100 mg/kg, po qd measured on day 19 by micro-CT analysis; format: functional, organism-based; procedure, shortened: as §3
Mus musculus [19] = assay: Antiarthritic activity in collagen-induced DBA1/J mouse arthritis model assessed as decrease in serum IL-6 levels at 100 mg/kg, po qd measured on day 19 by ELISA; format: functional, organism-based; procedure, shortened: as §3
Rattus norvegicus [20] = assay: Antiarthritic activity in adjuvant-induced SPF LEW/SsNSlc rat arthritis model assessed as decrease in clinical arthritis score at 20 mg/kg, po qd measured on day 14; format: functional, organism-based; procedure, shortened: as §4
Mus musculus [21] = assay: Antiarthritic activity in collagen-induced DBA1/J mouse arthritis model assessed as decrease in serum TNF-alpha levels at 100 mg/kg, po qd measured on day 19 by ELISA; format: functional, organism-based; procedure, shortened: as §3
[22] = target: Tyrosine-protein kinase JAK2 (Homo sapiens, UniProt O60674); assay: Inhibition of human JAK2 at 1 uM using KTFCGTPEYLAPEVRREPRILSEEEQEMFRDFDYIADWC as substrate after 40 mins in presence of [gamma-33P-ATP] by scintillation counting method relative to control
Sequence of Tyrosine-protein kinase JAK2 (O60674 whole entry): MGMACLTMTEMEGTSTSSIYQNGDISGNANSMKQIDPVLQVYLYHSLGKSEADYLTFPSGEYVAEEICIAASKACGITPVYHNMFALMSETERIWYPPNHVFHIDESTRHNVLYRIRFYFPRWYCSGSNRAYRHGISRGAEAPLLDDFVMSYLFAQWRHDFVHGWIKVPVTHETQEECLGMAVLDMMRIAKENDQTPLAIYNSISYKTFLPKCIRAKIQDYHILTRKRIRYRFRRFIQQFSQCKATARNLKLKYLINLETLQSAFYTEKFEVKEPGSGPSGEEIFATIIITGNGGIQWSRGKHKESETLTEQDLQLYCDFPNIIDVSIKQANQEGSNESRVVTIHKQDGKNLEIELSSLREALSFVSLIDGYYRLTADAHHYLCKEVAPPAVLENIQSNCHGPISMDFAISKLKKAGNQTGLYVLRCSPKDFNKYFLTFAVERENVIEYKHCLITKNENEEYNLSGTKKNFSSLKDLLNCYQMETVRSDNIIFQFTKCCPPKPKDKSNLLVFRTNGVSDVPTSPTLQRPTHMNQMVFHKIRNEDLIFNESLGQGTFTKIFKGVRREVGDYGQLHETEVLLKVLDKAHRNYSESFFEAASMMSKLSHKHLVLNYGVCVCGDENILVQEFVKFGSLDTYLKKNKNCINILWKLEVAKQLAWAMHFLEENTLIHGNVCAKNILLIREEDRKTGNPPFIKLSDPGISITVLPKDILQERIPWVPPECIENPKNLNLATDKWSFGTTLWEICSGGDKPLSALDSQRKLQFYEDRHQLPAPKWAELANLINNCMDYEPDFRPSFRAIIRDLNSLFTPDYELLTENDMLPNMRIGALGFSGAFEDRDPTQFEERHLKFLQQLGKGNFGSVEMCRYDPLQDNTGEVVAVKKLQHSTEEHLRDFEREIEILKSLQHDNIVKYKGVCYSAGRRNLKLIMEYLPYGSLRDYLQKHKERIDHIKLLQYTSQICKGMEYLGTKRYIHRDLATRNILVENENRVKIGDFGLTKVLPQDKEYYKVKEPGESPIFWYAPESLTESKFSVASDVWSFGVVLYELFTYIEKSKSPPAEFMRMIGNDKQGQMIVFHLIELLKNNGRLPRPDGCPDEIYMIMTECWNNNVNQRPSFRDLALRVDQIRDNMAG

[23] = target: T1, Tyrosine-protein kinase JAK1 (Homo sapiens, UniProt P23458); assay: Inhibition of human JAK1 at 1 uM using GEEPLYWSFPAKKK as substrate after 40 mins in presence of [gamma-33P-ATP] by scintillation counting method relative to control
T1 sequence (P23458 whole entry): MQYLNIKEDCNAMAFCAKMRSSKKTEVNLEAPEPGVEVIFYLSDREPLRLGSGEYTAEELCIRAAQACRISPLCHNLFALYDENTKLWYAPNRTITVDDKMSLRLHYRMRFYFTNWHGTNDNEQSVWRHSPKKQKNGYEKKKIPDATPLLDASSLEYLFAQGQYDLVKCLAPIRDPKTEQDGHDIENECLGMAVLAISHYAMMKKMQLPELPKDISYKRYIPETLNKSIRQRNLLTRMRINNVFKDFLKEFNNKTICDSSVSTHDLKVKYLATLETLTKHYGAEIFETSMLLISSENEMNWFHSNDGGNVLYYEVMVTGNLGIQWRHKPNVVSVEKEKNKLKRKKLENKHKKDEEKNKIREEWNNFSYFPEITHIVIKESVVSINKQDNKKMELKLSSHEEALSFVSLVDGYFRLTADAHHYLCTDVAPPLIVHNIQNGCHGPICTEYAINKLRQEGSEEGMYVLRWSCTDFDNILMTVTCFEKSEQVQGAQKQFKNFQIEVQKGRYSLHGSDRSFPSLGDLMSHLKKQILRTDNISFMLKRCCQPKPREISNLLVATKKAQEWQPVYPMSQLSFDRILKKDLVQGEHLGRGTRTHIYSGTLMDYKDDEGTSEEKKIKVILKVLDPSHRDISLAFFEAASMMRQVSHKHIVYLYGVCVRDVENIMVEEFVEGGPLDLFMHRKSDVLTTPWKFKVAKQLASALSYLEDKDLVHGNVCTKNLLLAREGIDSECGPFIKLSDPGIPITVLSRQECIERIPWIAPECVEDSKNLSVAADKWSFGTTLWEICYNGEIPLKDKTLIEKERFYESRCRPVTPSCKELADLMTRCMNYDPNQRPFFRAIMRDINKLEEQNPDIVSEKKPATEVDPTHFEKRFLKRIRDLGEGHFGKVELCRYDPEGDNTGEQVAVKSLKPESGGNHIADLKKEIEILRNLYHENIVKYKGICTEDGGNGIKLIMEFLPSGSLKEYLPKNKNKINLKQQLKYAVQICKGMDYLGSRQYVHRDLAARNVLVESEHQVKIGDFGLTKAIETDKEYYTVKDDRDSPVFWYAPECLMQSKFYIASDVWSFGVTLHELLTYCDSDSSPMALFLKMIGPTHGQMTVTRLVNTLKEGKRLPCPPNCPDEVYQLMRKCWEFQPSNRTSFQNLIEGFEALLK

Mus musculus [24] = assay: Antiarthritic activity in collagen-induced DBA1/J mouse arthritis model assessed as decrease in right hind ankle joint thickness administered as po qd measured on day 19 by hematoxylin-eosin staining-based assay; format: functional, organism-based; procedure, shortened: as §3
Mus musculus [25] = assay: Antiarthritic activity in collagen-induced DBA1/J mouse arthritis model assessed as decrease in articular surface cartilage thickness in right hind ankle joints administered as po qd measured on day 19 by hematoxylin-eosin staining-based assay; format: functional, organism-based; procedure, shortened: as §3
Mus musculus [26] = assay: Antiarthritic activity in collagen-induced DBA1/J mouse arthritis model assessed as decrease in clinical arthritis score administered as po qd measured twice weekly for 18 days; format: functional, organism-based; procedure, shortened: as §3
Homo sapiens = species on record: Homo sapiens; assay: Selectivity index, ratio of IC50 for human JAK2 to IC50 for human JAK1
Procedure, shortened: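 Kinase activity assays run as a commercial service at Km ATP; IC50 values fitted from concentration-response data; ratio of JAK2 to JAK1 IC50.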

Mus musculus [27] = assay: Antiarthritic activity in collagen-induced DBA1/J mouse arthritis model assessed as decrease in paw volume administered as po qd measured on day 1 and 15 by plethysmometer
Mus musculus [28] = assay: Antiarthritic activity in collagen-induced DBA1/J mouse arthritis model assessed as decrease in ratio of bone surface to bone volume of right hind ankle joint administered as po qd measured on day 19 by micro-CT analysis; format: functional, organism-based; procedure, shortened: as §3
[29] = target: T1, Tyrosine-protein kinase JAK1; settings: 10 uM
Rattus norvegicus [30] = assay: Antiarthritic activity in adjuvant-induced SPF LEW/SsNSlc rat arthritis model assessed as decrease in clinical arthritis score at 5 to 20 mg/kg, po qd measured on day 14; format: functional, organism-based; procedure, shortened: as §4
[31] = target: T2, Tyrosine-protein kinase JAK3 (Homo sapiens) (UniProt P52333); settings: 10 uM
T2 sequence (whole entry): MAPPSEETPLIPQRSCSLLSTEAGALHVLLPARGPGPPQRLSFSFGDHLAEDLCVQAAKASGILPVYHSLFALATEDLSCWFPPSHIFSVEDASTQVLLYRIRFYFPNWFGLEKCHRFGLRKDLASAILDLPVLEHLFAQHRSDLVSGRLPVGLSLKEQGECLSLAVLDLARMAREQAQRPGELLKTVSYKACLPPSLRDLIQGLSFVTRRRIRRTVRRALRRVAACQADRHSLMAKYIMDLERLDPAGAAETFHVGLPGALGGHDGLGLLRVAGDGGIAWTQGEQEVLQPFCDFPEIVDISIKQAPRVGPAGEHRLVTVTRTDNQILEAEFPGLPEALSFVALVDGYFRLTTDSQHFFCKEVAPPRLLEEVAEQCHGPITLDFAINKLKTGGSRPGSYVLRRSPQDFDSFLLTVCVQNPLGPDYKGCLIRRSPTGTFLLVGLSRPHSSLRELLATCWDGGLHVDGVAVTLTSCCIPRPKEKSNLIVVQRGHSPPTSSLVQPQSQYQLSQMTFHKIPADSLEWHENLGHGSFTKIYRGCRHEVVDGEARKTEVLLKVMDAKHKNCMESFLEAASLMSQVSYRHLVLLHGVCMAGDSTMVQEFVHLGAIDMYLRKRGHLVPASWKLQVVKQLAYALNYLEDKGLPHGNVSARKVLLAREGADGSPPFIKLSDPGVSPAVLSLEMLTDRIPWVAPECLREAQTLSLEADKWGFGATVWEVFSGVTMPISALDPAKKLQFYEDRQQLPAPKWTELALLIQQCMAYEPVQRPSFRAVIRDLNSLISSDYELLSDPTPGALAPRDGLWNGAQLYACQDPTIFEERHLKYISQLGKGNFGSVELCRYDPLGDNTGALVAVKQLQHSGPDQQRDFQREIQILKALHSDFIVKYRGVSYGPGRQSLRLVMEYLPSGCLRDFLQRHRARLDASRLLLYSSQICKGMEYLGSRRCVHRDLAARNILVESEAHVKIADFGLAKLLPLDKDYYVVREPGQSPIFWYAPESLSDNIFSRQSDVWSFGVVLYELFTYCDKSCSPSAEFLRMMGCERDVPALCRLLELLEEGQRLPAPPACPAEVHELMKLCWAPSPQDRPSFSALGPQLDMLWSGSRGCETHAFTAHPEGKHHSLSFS

Mus musculus [32] = assay: Antiarthritic activity in collagen-induced DBA1/J mouse arthritis model assessed as decrease in serum IL-6 levels administered as po qd measured on day 19 by ELISA; format: functional, organism-based; procedure, shortened: as §3
Mus musculus [33] = assay: Antiarthritic activity in collagen-induced DBA1/J mouse arthritis model assessed as decrease in infiltration of inflammatory cells in right hind ankle joints administered as po qd measured on day 19 by hematoxylin-eosin staining-based assay; format: functional, organism-based; procedure, shortened: as §3
[34] = target: Non-receptor tyrosine-protein kinase TYK2 (Homo sapiens) (UniProt P29597); settings: 10 uM
Sequence of Non-receptor tyrosine-protein kinase TYK2 (Homo sapiens) (P29597 whole entry): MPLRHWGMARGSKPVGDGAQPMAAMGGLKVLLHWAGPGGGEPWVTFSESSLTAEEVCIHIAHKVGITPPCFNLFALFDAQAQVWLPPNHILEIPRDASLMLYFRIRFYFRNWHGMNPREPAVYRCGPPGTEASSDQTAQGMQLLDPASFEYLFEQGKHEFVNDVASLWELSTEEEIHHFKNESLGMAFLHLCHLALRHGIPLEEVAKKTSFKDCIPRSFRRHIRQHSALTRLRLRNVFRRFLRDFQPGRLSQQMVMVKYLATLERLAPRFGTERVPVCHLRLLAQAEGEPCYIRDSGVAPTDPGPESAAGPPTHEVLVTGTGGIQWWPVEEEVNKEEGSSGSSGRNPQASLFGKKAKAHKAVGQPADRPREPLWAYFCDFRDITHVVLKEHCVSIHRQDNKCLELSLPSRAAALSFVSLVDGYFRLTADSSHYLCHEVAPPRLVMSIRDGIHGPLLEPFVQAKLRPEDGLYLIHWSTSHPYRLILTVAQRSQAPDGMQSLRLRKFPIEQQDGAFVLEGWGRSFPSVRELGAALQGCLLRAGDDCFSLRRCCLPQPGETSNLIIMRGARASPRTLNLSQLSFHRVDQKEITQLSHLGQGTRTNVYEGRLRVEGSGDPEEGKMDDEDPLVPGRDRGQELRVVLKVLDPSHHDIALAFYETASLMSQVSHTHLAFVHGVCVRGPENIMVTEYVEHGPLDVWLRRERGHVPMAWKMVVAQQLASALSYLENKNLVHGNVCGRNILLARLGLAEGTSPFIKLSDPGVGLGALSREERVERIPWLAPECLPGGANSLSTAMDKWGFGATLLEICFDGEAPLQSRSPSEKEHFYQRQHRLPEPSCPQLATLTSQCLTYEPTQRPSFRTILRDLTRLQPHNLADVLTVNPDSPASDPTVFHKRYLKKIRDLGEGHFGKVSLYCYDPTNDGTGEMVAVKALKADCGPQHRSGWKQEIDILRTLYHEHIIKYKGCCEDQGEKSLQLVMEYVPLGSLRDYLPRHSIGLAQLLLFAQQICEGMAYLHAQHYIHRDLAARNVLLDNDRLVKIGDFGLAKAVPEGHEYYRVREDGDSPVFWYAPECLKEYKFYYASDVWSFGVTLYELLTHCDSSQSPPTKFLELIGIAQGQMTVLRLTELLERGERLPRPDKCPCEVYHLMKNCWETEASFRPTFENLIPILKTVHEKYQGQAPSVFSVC

Structure (SMILES)	half-life [1] [h]	half-life [2] [h]	AUCt (Rattus norvegicus [3]) [ng·h/mL]	AUC (Rattus norvegicus [4]) [ng·h/mL]	MRT [5] [h]	AUC (Rattus norvegicus [6]) [ng·h/mL]	Tmax [7] [h]	MRT [8] [h]	Cmax [9] [ng/mL]	bioavailability [10] [%]	AUCt (Rattus norvegicus [11]) [ng·h/mL]	other results
CN(c1ncnc2[nH]ccc12)[C@H]1CN(C(=O)CC#N)CC12CC2.O=C(O)CC(O)(CC(=O)O)C(=O)O	4.3	3.6	2400	2000	2.3	2400	0.5	1.2	1200	58	2000	
CN(c1ncnc2[nH]ccc12)[C@H]1CN(C(=O)CC#N)CC12CC2.O=C(O)C(O)C(O)C(=O)O	1	1	1900	1400	1.5	1900	0.4	0.9	1000	68	1400	
O=C(Nc1nc2cccc(-c3ccc(CN4CCS(=O)(=O)CC4)cc3)n2n1)C1CC1 [FILGOTINIB]												Activity (Mus musculus [12]): Active; Activity (Mus musculus [13]): Active; Activity (Mus musculus [14]): Active; Activity (Mus musculus [15]): Active; Activity (Mus musculus [16]): Active; Activity (Rattus norvegicus [17]): 10.32 mm; Activity (Mus musculus [18]): Active; Activity (Mus musculus [19]): Active; Activity (Rattus norvegicus [20]): Active; Activity (Mus musculus [21]): Active
N#CCC(=O)NC1CN(c2ncnc3[nH]ccc23)CC12CC2 (configuration not stated)												inhibition at 1 µM [22]: 10%; inhibition [23]: 6%
CN(c1ncnc2[nH]ccc12)[C@H]1CN(C(=O)CC#N)CC12CC2												Activity (Mus musculus [24]): Dose-dependent effect; Activity (Mus musculus [25]): Dose-dependent effect; Activity (Mus musculus [26]): Dose-dependent effect; Ratio IC50 (Homo sapiens): 48; Activity (Mus musculus [27]): Dose-dependent effect; Activity (Mus musculus [28]): Dose-dependent effect; inhibition [29]: 90%; Activity (Rattus norvegicus [30]): Active; inhibition [31]: 90%; Activity (Mus musculus [32]): Dose-dependent effect; Activity (Mus musculus [33]): Dose-dependent effect; inhibition [34]: 90%
CN(c1ncnc2[nH]ccc12)[C@H]1CN(C(=O)CC#N)CC12CC2.Cl	0.6	1.1	2400	1900	1.6	2400	0.4	0.7	1300	65	1800	
